# CFTR F508del cor: F508del CFTR correction, initial screen, CFBE line, single point. CFBE cells, YFP halide quenching; stimulated with forskolin plus potentiator P3; % fluorescence drop versus neutral controls. activity (quench increase), % at 7.58 µM. actives 0.36% (n = 350,000);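 active means mean added fluorescence quench of at least 8% versus neutral control, with both replicates also reaching 8%; inconclusive means only one of the mean or replicate conditions met; inactive means mean below 8% and not both replicates reaching 8%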;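 further: cells transiently co-express mutant CFTR-F508del with the halide-sensitive YFP; corrector assay measuring rescue of mutant channel to the surface after 24 h compound exposure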
# ERAP1 inh: human ERAP1 aminopeptidase inhibitors, primary screen, biochemical, single point, plate reader; Endoplasmic reticulum aminopeptidase 1 (Homo sapiens), Q9NZ08; recombinant ERAP1, Leu-AMC fluorescence, 60 min; inhibition, % at 10.7 µM; actives 0.15% (n = 340,000);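 active means mean replicate inhibition of at least 30%, or all replicates individually reaching that 30% level; inactive means mean below 30% and not every replicate reaching it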;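 further: 0% = neutral control wells and 100% = L-leucinethiol positive control wells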
# DENV2 CPE: inhibitors of DENV2 cytopathic effect, primary screen, cell-based, plate reader, single concentration; actives 1.7% (n = 350,000); CPE inhibition, % at 9.99 µM; DENV2-infected cells, cytopathic effect rescue; AID 651640, 2012; in the data active means CPE inhibition above about 20%, passing the limit was not always enough; inconclusive means no clear call, values can overlap the other calls; tested in BHK-21 cells;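 further: 0% = median of neutral control wells and 100% = median of positive control wells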
# FGF22 binding: binders of human FGF22 protein, primary screen, FGF22 synaptogenesis inhibitor project, biophysical, thermal shift, single point; Fibroblast growth factor 22 (Homo sapiens), Q9HCT0; recombinant FGF22 thermal shift, SYPRO orange fluorescence; percent of sucrose octasulfate shift, DMSO zero; activity (Tm shift, normalised), % at 9.99 µM; actives 1.5% (n = 340,000);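 active means mean Tm shift, scaled 0 neutral to 100 positive control, at about 1.3% or above, every replicate too, limit read from the data; inconclusive means no clear call, values can overlap the other calls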
# Target sequence (Q9HCT0 whole entry, looked up): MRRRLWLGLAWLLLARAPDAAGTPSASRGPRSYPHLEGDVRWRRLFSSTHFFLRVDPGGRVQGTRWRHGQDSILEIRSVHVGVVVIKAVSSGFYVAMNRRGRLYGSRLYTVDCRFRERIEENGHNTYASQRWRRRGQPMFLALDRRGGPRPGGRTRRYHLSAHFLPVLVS
# E-selectin induc: E-selectin induction in HUVECs, primary screen, imaging, HUVEC, immunofluorescence imaging, single point; P16581; actives 0.37% (n = 260,000); normalized: neutral wells 0, TNF-alpha wells 100; activation, % at 7.58 µM;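 active means mean E-selectin-positive cell signal at least 10% of the positive control, reached in at least 60% of replicates, without over 20% cell loss; inconclusive means no rule given, readout overlaps actives, possibly toxicity-flagged; inactive means the rest, including those meeting only one limit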
#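 Material: HUVEC primary endothelial cells; Amount: 3,000 cells per well; Dosing: single concentration; Medium: EGM-2 growth medium on 0.1% gelatin-coated wells; Read-out basis: percent E-selectin-positive cells; Signal: immunofluorescence imaging; Control set: TNF-alpha, DMSO.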
# Active calls of the source: *; ? = inconclusive; · = no result given; ! = not active in a repeat. Shown are actives, neighbours in structure and some others; about 3.7% of the full set was active somewhere.
SMILES,CFTR F508del cor,ERAP1 inh,DENV2 CPE,FGF22 binding,E-selectin induc
C=CCn1cnnc1SCC(=O)N(C1CCCCC1)C1CCS(=O)(=O)C1 (stereo not drawn),-1.1,3.3,-3.7,-0.6,-0.3
O=C(N[C@@H]1CC[C@@H](CC(=O)N2CCCCC2)O[C@@H]1CO)c1cccc(F)c1,-2.9,-3.7,-13.8,-0.2,0.8
Cc1ccc([C@@H]2CC=C(C(=O)O)[C@H](c3ccccc3F)N2S(=O)(=O)c2ccc(C)cc2)cc1,1.6,-1.7,-6.4,0.5,0.5
COc1ccc(N(C)S(=O)(=O)c2cccc(C(=O)NCC3CCCCC3)c2)cc1,8.7*,-1.3,-6.1,-0.1,?
COc1ccc(C2c3ccc4ccccc4c3Oc3ncn(CCCO)c(=N)c32)cc1OC (stereo not drawn),15.0*,4.2,10.6,-0.2,0.2
CN1c2ccc(Br)cc2[C@@H]2[C@@H](CCN2S(=O)(=O)c2cccc(F)c2)[C@@H]1CO,5.4,-0.8,?,-0.3,0.3
COc1ccccc1S(=O)(=O)N[C@H]1CC[C@H](CC(=O)NCc2cccc(F)c2)O[C@@H]1CO,-4.0,0.3,-6.1,-0.3,1.3
CCCc1cn(CC[C@H]2CC[C@H](NC(=O)CCN3CCCCC3)[C@@H](CO)O2)nn1,4.9,1.7,0.6,-0.2,-0.4
CC1(C(=O)NNC(=O)c2cccc([N+](=O)[O-])c2)CC1Br (stereo not drawn),1.2,3.2,15.2,-0.1,0.0
COC(=O)C1=C(C)N(Cc2ccccc2)C(=NCc2ccc(OC)cc2)N[C@H]1c1cccc(F)c1,-1.9,0.1,6.3,-0.2,-0.1
Nc1[nH]c(C(=O)c2ccc(Br)cc2)c(-c2ccncc2)c1C(=O)NCCc1c[nH]c2ccccc12,0.1,1.0,20.2*,-0.2,0.2
COCCOC(=O)N1C(=O)[C@@]2(c3cc(C#CC4(O)CCCCCC4)ccc31)[C@H](c1ccc(OCCO)cc1)N1[C@H](c3ccccc3)[C@H](c3ccccc3)OC(=O)[C@H]1[C@@H]2C(N)=O,-2.6,3.6,68.9*,0.6,·
C[C@@H]1CCCCO[C@@H](CN(C)C(=O)c2ccncc2)[C@H](C)CN([C@H](C)CO)C(=O)c2cc(NC(=O)c3ccccc3)ccc2O1,2.1,1.5,0.6,-0.1,0.4
COc1ccc2c3c([nH]c2c1)[C@H](CO)N(C)CC31CN(C(=O)C2CC2)C1,2.2,2.5,44.8*,0.0,-0.1
CC1CCCC(C)N1C(=O)COC(=O)Cc1c[nH]c2ccccc12 (stereo not drawn),-4.7,-0.2,-1.5,-0.1,2.1
COc1cc(NC(=O)c2nccn2C)cc(C(=O)Nc2cccc(C(F)(F)F)c2)c1,-0.1,-0.4,110.0*!,0.1,0.2
CC(C)CC#Cc1cnc2c(c1)C(=O)N([C@@H](C)CO)C[C@@H](C)[C@H](CN(C)C(=O)Nc1ccccc1F)O2,1.1,2.9,-3.8,-0.2,0.3
CNC[C@@H]1OCc2ccccc2-c2c(n(C)c3ccccc23)C(=O)N([C@H](C)CO)C[C@@H]1C,5.1,-0.7,32.6*!,0.2,0.1
C[C@@H]1CN([C@H](C)CO)C(=O)c2c(c3ccccc3n2C)-c2ccccc2CO[C@@H]1CN(C)Cc1cccc2c1OCCCO2,3.3,-1.2,28.0*,-0.2,-4.2
CCS(=O)(=O)Nc1ccc2c(c1)C(=O)N(C)[C@H]1CC[C@H](CC(=O)OC)O[C@H]1CO2,0.9,2.3,?,0.3,-0.1
COc1ccc(S(=O)(=O)Nc2ccc3c(c2)C(=O)N([C@H](C)CO)C[C@H](C)[C@H](CN(C)Cc2ccc4c(c2)OCO4)OCCCC[C@H](C)O3)cc1,-0.8,-3.8,58.5*,0.0,-0.2
CCOC(=O)c1oc2cc(O)c(CC)cc2c(=O)c1-c1ccc2c(c1)OCCO2,1.2,1.4,7.6,0.0,-0.1
CN1c2ccc(C3=CCCCC3)cc2[C@@H]2[C@@H](CCN2C(=O)Nc2ccccc2F)[C@@H]1CO,5.0,-0.4,-5.4,-0.1,0.5
CCOC(=O)C1CCCN(c2nc3ccccc3nc2NS(=O)(=O)c2ccc(C)cc2)C1 (stereo not drawn),21.3*,1.8,-2.1,0.7,-0.2
CCOC(=O)c1cc(C(=O)NN)c(C)nc1C,-1.1,-1.7,5.5,0.1,-0.2
SMILES,CFTR F508del cor,ERAP1 inh,DENV2 CPE,FGF22 binding,E-selectin induc
O=C(c1cccnc1)N1C[C@@H]2[C@H](c3ccccc31)[C@@H](CO)N2Cc1ccc2c(c1)OCO2,0.5,1.2,-8.6,-0.6,0.1
O=C(C[C@H]1CC[C@@H]2[C@H](COC[C@H](O)CN2Cc2ccc(F)cc2)O1)NCc1ccncn1,3.7,1.6,26.7*,-0.1,-0.1
CC(C)C(=O)NN(C(=O)c1ccccc1)c1ccccc1,2.2,5.0,-4.5,0.2,·
COc1ccc(C(=O)c2cc3ccc(O)cc3oc2=O)cc1,-2.7,0.1,·,0.1,·
CC(C)c1ccc(/C=N/NC(=O)c2cc(-c3cccc([N+](=O)[O-])c3)n[nH]2)cc1,-1.9,-1.8,33.8*,-0.1,·
C[C@@H]1CCCCO[C@H](CN(C)C(=O)CCCN(C)C)[C@@H](C)CN([C@@H](C)CO)C(=O)c2cc(NC(=O)Nc3ccc4c(c3)OCO4)ccc2O1,1.2,·,47.4*,0.0,-0.2
Cc1ccccc1S(=O)(=O)N1CC(=O)N2[C@H](C1)[C@@H](c1ccc(C#Cc3ccccc3)cc1)[C@@H]2CO,3.3,-0.1,2.5,·,-0.4
COc1ccccc1-c1nnc(NC(=O)c2ccc(S(=O)(=O)N(C)CC3CCCO3)cc2)o1 (stereo not drawn),-3.6,-2.8,2.0,-0.7,2.6
CCO[C@H]1OC(C(=O)NCc2nc3ccccc3[nH]2)=C[C@@H](c2ccc(C(F)(F)F)cc2)[C@@H]1CCCO,0.4,-0.8,1.3,-0.1,0.2
O=C(NN1CCOCC1)c1ccc(Cl)cc1[N+](=O)[O-],1.9,2.2,-3.9,-0.4,45.0*
CNC[C@H]1OCCCC[C@@H](C)Oc2ccc(NC(=O)CCC(F)(F)F)cc2C(=O)N([C@@H](C)CO)C[C@@H]1C,-1.1,·,·,·,0.3
COc1ccc(NC(=O)Nc2ccc3c(c2)C(=O)N([C@@H](C)CO)C[C@H](C)[C@@H](CN(C)C(=O)NC2CCCCC2)OCCCC[C@H](C)O3)cc1,-1.9,7.8,4.5,-0.6,0.2
CCOC(=O)C1(CC2CC2)CCN(Cc2cn(C)c3ccccc23)CC1,5.7,-5.0,1.2,44.0*,·
C[C@@H]1CN([C@@H](C)CO)C(=O)Cc2cc(NC(=O)Cn3cnnn3)ccc2O[C@H]1CN(C)C(=O)Nc1ccc(F)cc1,-1.0,·,·,·,86.0*
C[C@@H]1CN([C@@H](C)CO)C(=O)c2cc(-c3ccc(C#N)cc3)cnc2O[C@@H]1CN(C)C(=O)Nc1ccc(F)cc1,0.2,-1.6,5.8,-0.2,?
COc1ccc(CN2CCNC(=O)C2CC(=O)NCC2CCOCC2)c(C)c1C (stereo not drawn),2.4,-4.2,89.5*,0.0,0.1
Cc1nnc(SCC(=O)N2CCCC(C(=O)c3ccc(Cl)cc3)C2)o1 (stereo not drawn),-2.2,-7.9,-2.9,43.4*,-0.1
CC(C)CC1Nc2ncnc(N3CCN(c4ccccn4)CC3)c2N(Cc2ccc(Br)cc2)C1=O (stereo not drawn),8.3*,-4.4,6.6,0.0,1.5
C/C=C/c1ccc([C@H]2[C@@H](CO)N3CCCCN(C(=O)Nc4ccc(OC)cc4)C[C@@H]23)cc1,-1.4,0.6,30.2*,-0.1,-0.4

# Screens (PubChem)
